The values that follow come from PubChem BioAssay.

SMILES strings stand for the structures. Activity calls are given as the source filed them.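 Rule for the calls, unless noted: active = NADPH fluorescence slope more negative than the mean of all samples by about 3 SD, 99.7% confidence; inactive = the rest.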

A short description of test [1]: inhibitors of TNFa-induced NFkB p65 translocation, primary screen, imaging, HUVEC, MLSMR starter and 10KST1 sets (AID 438;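 active = inhibition above 20% together with a positive visual image hit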;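 note: compound added about 3h40 before a 20 min TNFalpha stimulation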;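 for inhibition: signal is the nuclear over cytoplasmic p65 intensity ratio per well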). Conditions: HUVEC TNFa-induced p65 nuclear translocation; cell count: measured here: nuclei count (cytotoxicity indicator), at 2.08 µM; inhibition: at 2 µM, stronger effect = higher value, 0% TNFa-plus-vehicle, 100% no-TNFa wells.
Test [2] in a line: inhibitors of E-selectin induction by TNFa, primary screen, imaging, HUVEC, immunofluorescence, MLSMR starter and 10KST1 sets (AID 487;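 active = visually confirmed hit in the image check and inhibition above 20%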;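 for inhibition: signal is fraction of cell area covered by stained E-selectin grains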;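 for nuclei count: 100% = median nuclei count of all wells on the same plate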). Conditions: HUVEC TNFalpha-induced E-selectin immunofluorescence imaging, at 2 µM; inhibition: stronger effect = higher value; nuclei count: measured here: cell number, toxicity.
A short description of test [3]: DUSP6 inhibitors restoring Erk phosphorylation by chemical complementation, primary imaging in DUSP6-transfected HeLa (AID 609;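 active = compounds giving at least 50% inhibition in the cell-based MKP-3 phosphatase rescue imaging test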;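 for inhibition: phospho-Erk level distribution per well compared with pooled transfected vehicle control wells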). Conditions: HeLa MKP-3 transfected, phospho-Erk imaging KS statistic, at 10 µM, cells stimulated with TPA for 15 min.
For test [4], the target named is Dual specificity protein phosphatase 6 (Homo sapiens) (UniProt Q16828). Described as above. Conditions: HeLa MKP-3 transfected, phospho-Erk imaging KS statistic; at 10 µM; stronger effect = higher value; cells stimulated with TPA for 15 min.
Sequence of Dual specificity protein phosphatase 6 (Homo sapiens) (Q16828 whole entry, looked up): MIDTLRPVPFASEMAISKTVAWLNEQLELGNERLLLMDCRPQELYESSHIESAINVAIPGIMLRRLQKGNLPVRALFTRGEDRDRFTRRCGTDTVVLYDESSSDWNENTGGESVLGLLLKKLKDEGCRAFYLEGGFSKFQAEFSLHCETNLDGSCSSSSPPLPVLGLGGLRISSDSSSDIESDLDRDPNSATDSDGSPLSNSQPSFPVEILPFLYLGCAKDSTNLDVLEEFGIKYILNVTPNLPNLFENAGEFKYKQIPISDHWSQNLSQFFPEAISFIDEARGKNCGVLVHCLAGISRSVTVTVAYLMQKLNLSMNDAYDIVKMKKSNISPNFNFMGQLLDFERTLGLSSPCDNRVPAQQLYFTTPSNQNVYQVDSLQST
The target of test [5] is Voltage-gated potassium channel subunit beta-2 (Rattus norvegicus) (UniProt P62483). The test can be described thus: KvBeta enzyme negative modulators, primary screen, biochemical, NADPH fluorescence (AID 622;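 active = fluorescence slope higher than the sample average by over 3 SD, cut at about -0.22 in these data, passing the limit was not always enough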;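 note: slope of raw intensity against log time taken from 70 to 1610 s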). Conditions: recombinant KvBeta, 4-cyanobenzaldehyde reduction, at 10 µM, stronger effect = higher value.
Sequence of Voltage-gated potassium channel subunit beta-2 (Rattus norvegicus) (P62483 whole entry, looked up): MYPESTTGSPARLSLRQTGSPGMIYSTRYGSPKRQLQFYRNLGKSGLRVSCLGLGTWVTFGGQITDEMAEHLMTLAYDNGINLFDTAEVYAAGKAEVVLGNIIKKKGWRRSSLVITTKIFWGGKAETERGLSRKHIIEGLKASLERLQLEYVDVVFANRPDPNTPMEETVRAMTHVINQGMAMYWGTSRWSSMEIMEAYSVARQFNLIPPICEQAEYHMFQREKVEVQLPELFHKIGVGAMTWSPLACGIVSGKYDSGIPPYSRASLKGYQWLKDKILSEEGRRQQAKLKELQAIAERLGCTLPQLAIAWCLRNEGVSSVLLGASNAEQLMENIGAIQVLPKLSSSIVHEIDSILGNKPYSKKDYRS
For test [6] the target is unchanged. Description: KvBeta positive modulators, primary screen, biochemical, NADPH fluorescence (AID 623).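 Note: fluorescence intensity change per second fitted from 20 to 320 s.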 Conditions: Recombinant KvBeta, NADPH fluorescence decrease slope, 10 min; at 10 µM; stronger effect = lower value.
For test [7], the target named is Alpha-2C adrenergic receptor (Homo sapiens) (UniProt P18825). The test can be described thus: modulators of alpha2C/GIRK thallium flux, primary screen, cell-based, HEK293 alpha2C/GIRK1/2 (AID 624;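 active = fluorescence slope after compound addition differing from the mean of all screened samples at 99.7% confidence, in either direction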;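 note: slope of fluorescence ratio to pre-addition baseline per second over 15 to 24 s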). Conditions: thallium flux BTC fluorescence, at 10 µM, actives lie on both sides.
Sequence of Alpha-2C adrenergic receptor (Homo sapiens) (P18825 whole entry, looked up): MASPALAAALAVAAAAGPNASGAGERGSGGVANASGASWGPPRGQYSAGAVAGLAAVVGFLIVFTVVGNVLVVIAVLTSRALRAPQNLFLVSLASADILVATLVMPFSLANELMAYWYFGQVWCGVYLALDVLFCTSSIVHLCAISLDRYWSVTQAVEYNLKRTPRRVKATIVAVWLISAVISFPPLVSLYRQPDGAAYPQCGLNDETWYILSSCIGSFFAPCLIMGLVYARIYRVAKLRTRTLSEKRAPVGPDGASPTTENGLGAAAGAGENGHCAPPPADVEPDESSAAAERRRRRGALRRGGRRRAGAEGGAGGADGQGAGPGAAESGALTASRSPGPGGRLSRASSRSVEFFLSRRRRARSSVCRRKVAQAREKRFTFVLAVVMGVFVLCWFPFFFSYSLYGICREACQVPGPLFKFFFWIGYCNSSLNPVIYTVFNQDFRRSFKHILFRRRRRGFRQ
A short description of test [8]: inhibitors of larval lipid processing in zebrafish, primary screen, whole organism, PED6 fluorescence, gall bladder and intestine (AID 686;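 active = a full or partial loss of lipid-probe fluorescence in the fish gall bladder, intestine or both, judged by eye; inactive = no fluorescence loss, or compound toxic to the fish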;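 note: larvae 5 to 7 days old with five fish per well; signal comes from phospholipase A2 cleavage of quenched PED6 carried via bile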). Conditions: Zebrafish larvae PED6 lipid processing, fluorescence scoring; screened at 20 µM (by protocol). The method in brief: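 Incubation: overnight exposure of larvae to compound plus PED6 / Test system: live zebrafish larvae aged 5-7 days, whole organism / Amount: 5 larvae per well / Read-out basis: visual per-well fluorescence inhibition score / Signal: visual fluorescence microscopy scoring of gall bladder, gut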

Test [9] in a line: inhibitors of Chlamydomonas gravitaxis, primary screen, whole organism, Chlamydomonas reinhardtii, WT vs cilia-less mutant, absorbance, 96-well (AID 463189;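 active = inhibition at or above 50% relative to wild type and mutant plate controls; inactive = inhibition below 50%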;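 note: 0% = wild type cc124 cells in DMSO and 100% = ciliumless bld1 mutant cells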). Conditions: OD600 absorbance, 2 days, at 10 µM, stronger effect = higher value.
[10] abbreviates: measured here: cell density z-score.
The mark [11] stands for this setting: measured here: nuclear c-Myc green intensity z-score.
The mark [12] stands for this setting: measured here: nuclear pErk red intensity z-score, stronger effect = higher value.

Turning to `COc1cc(-c2nn3c(COc4ccccc4)nnc3s2)cc(OC)c1OC`, the cell count in test [1] came to 497. Besides, the inhibition in test [1] is -2.1% (inactive); in [2], -95% (inactive); in test [4], -4.27% (inactive); in test [9], -11% (inactive). Besides, the nuclei count in test [2] is 105%. The z-score in [3] (setting [10]) is -0.725; in test [3] (setting [11]) it was 2.38; in test [3] (setting [12]), 0.000132. Moreover, in test [5], the fluorescence slope was -0.417 (inactive). Also, the NADPH fluorescence slope in test [6] was -1.5e-06 (inactive). Also, the slope in test [7] is 0.00817 (inactive). In [8], the compound was classed as inactive.
With `COC(=O)CSc1nc(N)c2c3c(sc2n1)CCCC3`, the cell count in test [1] is 627. Moreover, the inhibition in test [1] was -10.6% (inactive); in test [2], -9.7% (inactive); in [4], 4.37% (inactive); in [9], -6.63% (inactive). The compound further gave a nuclei count in test [2] of 172%. Further, the results for the z-score in [3] (setting [10]), in [3] (setting [11]) and in test [3] (setting [12]) were -2.1, 0.19 and 1.1, respectively. The fluorescence slope in test [5] is -0.355 (inactive). In addition, the NADPH fluorescence slope in test [6] is -6.3e-05 (inactive). Besides, in test [7], the slope was 0.00567 (inactive). Also, the compound was classed as inactive in [8].
Take `COc1ccc(OC(=O)c2cc3ccccc3o2)cc1`: the cell count in [1] was 610. Besides, the inhibition in [1] was -1.1% (inactive); in test [2], 77.3% (active); in test [4], -9.66% (inactive); in test [9], -0.854% (inactive). Moreover, the nuclei count in test [2] worked out at 142%. In addition, the z-score was -0.358 in test [3] (setting [10]), -0.13 in test [3] (setting [11]) and -0.531 in test [3] (setting [12]). The fluorescence slope in test [5] was -0.377 (inactive). The NADPH fluorescence slope in [6] was -3.8e-05 (inactive). In addition, in test [7], the slope is 0.0058 (inactive). The compound was called inactive in [8].
`N#CC1=C(N)N2C(=C(C#N)C1c1ccccc1)Sc1ccccc12` (centres undefined): in [1], the cell count worked out at 653. For the same compound, the inhibition is -14.8% (inactive) in test [1], 9.7% (inactive) in [2], 17.7% (inactive) in [4] and 44.9% (inactive) in [9]. In [2], this compound displayed a nuclei count of 116%. For the same compound, the results for the z-score in test [3] (setting [10]), in test [3] (setting [11]) and in test [3] (setting [12]) were 1.49, -0.461 and -0.35, respectively. The fluorescence slope in test [5] is -0.452 (inactive). Also, the NADPH fluorescence slope in [6] is -9.4e-06 (inactive). Besides, the slope in test [7] is 0.0107 (inactive). In addition, the outcome in test [8] was inactive.
As for `CCOC(=O)c1cc(C)n(-c2ccc(OC)c(OC)c2)c1C`, the cell count in test [1] is 530. For the same compound, the inhibition in test [1] was -8.1% (inactive); in test [2], -25.1% (inactive); in test [4], 5.57% (inactive); in [9], -0.885% (inactive). This compound also displayed a nuclei count in [2] of 122%. Further, the z-score in test [3] (setting [10]) was 1.68; in test [3] (setting [11]), -2.38; in [3] (setting [12]), -0.201. Also, the fluorescence slope in [5] is -0.516 (inactive). Further, the NADPH fluorescence slope in test [6] was -0.000114 (inactive). Besides, in test [7], the slope was 0.00418 (inactive). The call in [8] was inactive.
As to `Cc1ccc(-c2nn3c(-c4cccc(Cl)c4)nnc3s2)cc1`, the cell count in test [1] came out at 482. Also, the inhibition in test [1] is -6.6% (inactive); in test [2] it was -115% (inactive); in test [4] it was -7.86% (inactive); in test [9], 26.8% (inactive). This compound displayed a nuclei count in [2] of 128%. Also, the z-score is -1.6 in test [3] (setting [10]), -0.179 in [3] (setting [11]) and 1.45 in test [3] (setting [12]). In addition, the fluorescence slope in test [5] was -0.434 (inactive). Besides, the NADPH fluorescence slope in test [6] is 7.3e-06 (inactive). For the same compound, the slope in [7] was 0.00635 (inactive). In addition, in test [8], the outcome was inactive.
`CC(=O)c1ccc(O)c(CO)c1`: the cell count in test [1] turned out to be 639. In addition, the inhibition in test [1] was -20.9% (inactive); in [2], -32.3% (inactive); in test [4], 4.37% (inactive); in [9], -12.4% (inactive). The nuclei count in [2] is 101%. The z-score in test [3] (setting [10]) was -0.0166; in test [3] (setting [11]) it was 0.525; in test [3] (setting [12]) it was -0.493. The fluorescence slope in test [5] is -0.463 (inactive). Also, the NADPH fluorescence slope in test [6] is -1.1e-05 (inactive). Also, in test [7], the slope is 0.00706 (inactive). The call in [8] was inactive.
As for `CC1CN(c2oc(-c3ccccc3Cl)nc2C#N)CC(C)O1` (centres undefined), in test [1], the cell count is 355. Further, the inhibition in [1] was -5.2% (inactive); in test [2], -154% (inactive); in [4], -0.159% (inactive); in test [9], -9.38% (inactive). In test [2], this compound came in with a nuclei count of 83.5%. Also, the z-score in test [3] (setting [10]) is -0.0257; in test [3] (setting [11]) it was -0.411; in test [3] (setting [12]), -1.37. In [5], the fluorescence slope was -0.433 (inactive). Moreover, the NADPH fluorescence slope in test [6] was -9.2e-06 (inactive). The slope in test [7] is 0.00575 (inactive). In test [8], the outcome was inactive.
`COC(=O)c1nn2c(C(F)(F)F)cc(-c3ccc(Br)o3)nc2c1Br`: the cell count in [1] came out at 510. Moreover, the inhibition in test [1] is -7.1% (inactive); in test [2], 1.9% (inactive); in [4] it was -2.07% (inactive); in [9], 8.6% (inactive). In test [2], this compound yielded a nuclei count of 120%. The z-score in [3] (setting [10]) is -1.65; in test [3] (setting [11]) it was -0.461; in test [3] (setting [12]) it was 2.56. The fluorescence slope in test [5] is -0.442 (inactive). For the same compound, the NADPH fluorescence slope in test [6] was -6.2e-05 (inactive). In addition, the slope in test [7] is 0.00401 (inactive). Moreover, the compound was classed as inactive in test [8].
For the compound `CC(=O)c1cc(C#N)c(SCc2ccncc2)nc1C`, the cell count in test [1] is 591. In addition, the inhibition in test [1] is -18.5% (inactive); in [2], 40% (inactive); in test [4] it was -2.29% (inactive); in test [9], -20.5% (inactive). Also, in test [2], the nuclei count came to 122%. Further, the z-score in test [3] (setting [10]) is 1.87; in test [3] (setting [11]), -0.619; in test [3] (setting [12]), 1.67. In addition, the fluorescence slope in test [5] was -0.548 (inactive). Besides, the NADPH fluorescence slope in test [6] was -8.8e-06 (inactive). In addition, the slope in test [7] was 0.00573 (inactive). Besides, the result in [8] was inactive.
In the case of `Cc1cc(C)nc(N(C#N)CC(=O)N(c2ccccc2)C(C)C)n1`, the cell count in test [1] is 584. The inhibition in [1] is -10.3% (inactive); in test [2], 50% (inactive); in test [4], -11% (inactive); in [9], 5.11% (inactive). Also, the nuclei count in test [2] came to 140%. For the same compound, the z-score is -1.19 in test [3] (setting [10]), -0.154 in test [3] (setting [11]) and 2.33 in test [3] (setting [12]). Further, the fluorescence slope in test [5] is -0.345 (inactive). In addition, in test [6], the NADPH fluorescence slope is -2.8e-05 (inactive). Besides, the slope in test [7] is 0.00548 (inactive). For the same compound, in test [8], the compound was classed as inactive.
Consider `Clc1ccc(SCc2cn3ccsc3n2)cc1`, for which the cell count in [1] was found to be 516. For the same compound, the inhibition is -11.3% (inactive) in [1], -61.5% (inactive) in test [2], -11% (inactive) in [4] and 31.1% (inactive) in [9]. Further, in test [2], the nuclei count stood at 170%. Besides, the z-score in [3] (setting [10]) is -0.751; in test [3] (setting [11]), 0.432; in test [3] (setting [12]), -0.146. In addition, the fluorescence slope in test [5] was -0.476 (inactive). Besides, the NADPH fluorescence slope in test [6] is -0.000195 (inactive). Further, in test [7], the slope was 0.0044 (inactive). For the same compound, in test [8], the result was inactive.
Turning to `Cc1ccc(C2CC(C(F)(F)F)n3ncc(C(N)=O)c3N2)cc1` (centres undefined), the cell count in test [1] is 506. Further, the inhibition in test [1] is -1.3% (inactive); in test [2], 4.8% (inactive); in test [4], -7.79% (inactive); in test [9] it was 16.3% (inactive). For the same compound, the nuclei count in test [2] came out at 124%. The z-score in [3] (setting [10]) was -0.204; in [3] (setting [11]), -0.144; in test [3] (setting [12]) it was 1.07. Moreover, the fluorescence slope in [5] was -0.5 (inactive). In addition, the NADPH fluorescence slope in test [6] is -8.2e-05 (inactive). Also, the slope in test [7] is 0.00506 (inactive). The compound was called inactive in [8].

As usually defined, the inhibition is the relative decrease from the control value, in per cent.
